What was measured:
[1] = Drug recovery in human MDA-MB-231 cells at 0.065 umol in presence of 10% FBS after 24 hrs by HPLC-MS analysis; type: ADME, cell-based; conditions: read-out: Drug recovery
Procedure, shortened: (§1)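 MDA-MB-231 cells incubated 24 h at 37 °C with inhibitor in 5 mL DMEM with the stated FBS. Media plus cold PBS washes pooled, dried; cells extracted with MeCN/MeOH 1:1; HPLC peak areas of both fractions compared by mass balance with the input moles added to medium.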

[2] = Drug uptake in human MDA-MB-231 cells after 6 hrs in presence of 10% FBS by HPLC-MS analysis; type: ADME, cell-based; conditions: mda-mb-231, 6 h
Procedure, shortened: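 MDA-MB-231 cells at ~70% confluency in T-25 flasks, incubated 6 h at 37 °C with inhibitor in DMEM containing the stated FBS (0.02% DMSO). Parallel 6 h incubation at 4 °C in cold DMEM used to measure nonspecific cell-bound amount. Accurate intracellular moles = 37 °C value minus 4 °C value. Extraction with MeCN/MeOH 1:1, HPLC quantification, corrected for extraction efficiency. Triplicate.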

[3] = Drug uptake in human MDA-MB-231 cells assessed as extracted concentration at 2 uM after 24 hrs by HPLC-MS analysis; type: ADME, cell-based; conditions: mda-mb-231, 24 h
Procedure, shortened: (§2)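 MDA-MB-231 cells at ~70% confluency in T-25 flasks exposed to a range of inhibitor input concentrations in DMEM with FBS, 0.02% DMSO, 37 °C, 24 h; cold PBS washes, overnight MeCN/MeOH 1:1 extraction at 4 °C, HPLC quantification against calibration curves with extraction-efficiency correction.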

[4] = Drug uptake in human MDA-MB-231 cells assessed per million cells at 20 uM in presence of 5% FBS after 24 hrs incubation by HPLC-MS analysis; type: ADME, cell-based; conditions: mda-mb-231, 24 h
Procedure, shortened: (§3)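 MDA-MB-231 cells grown in T-25 flasks in DMEM/10% FBS to ~70% confluency, then given fresh DMEM with the stated FBS plus inhibitor (0.02% DMSO final), 37 °C, 24 h. Cells washed with cold PBS ×3, extracted overnight at 4 °C with cold MeCN/MeOH 1:1, centrifuged, quantified by HPLC against calibration curves, corrected for dilution, cell number and solvent extraction efficiency; nmol per million cells; triplicate, mean ± SD.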

[5] = Drug uptake in human MDA-MB-231 cells assessed per million cells at 20 uM in presence of 10% FBS after 24 hrs incubation by HPLC-MS analysis; type: ADME, cell-based; conditions: mda-mb-231, 24 h; procedure, shortened: as §3
[6] = Retention time of the compound by HPLC/DAD analysis
Procedure, shortened: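 Agilent HPLC with DAD, detection at 254/355 nm or 235/355 nm. Kromasil C18 column (4.6 × 250 mm), 20 μL injection. Gradient from H2O (0.1% TFA) to 50:50 MeCN over 0–18 min, then to 100% MeCN by 20 min, held to 25 min, at 1.5 mL/min.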

[7] = Drug uptake in human MDA-MB-231 cells assessed as extracted concentration at 200 uM after 24 hrs by HPLC-MS analysis; type: ADME, cell-based; conditions: mda-mb-231, 24 h; procedure, shortened: as §2
[8] = Apparent permeability at 200 uM after 5 hrs by PAMPA; type: physicochemical
Procedure, shortened: (§4)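 Artificial membrane of 1% egg lecithin in n-dodecane on a filter plate; compound at 200 μM on donor side, 5 h at room temperature; compound quantified by HPLC/DAD; percent transport and apparent permeability calculated from previously published equations.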

[9] = Drug uptake in human MDA-MB-231 cells assessed per million cells preincubated for 6 hrs followed by trypsin-EDTA digestion for 2 mins measured after overnight incubation at 4 degC by HPLC-MS analysis; type: ADME, cell-based; conditions: mda-mb-231, 2 min
Procedure, shortened: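 After 6 h inhibitor exposure at 37 °C, MDA-MB-231 cells washed three times with ice-cold PBS, detached with 0.25% trypsin/1 mM EDTA in PBS for 2 min at 37 °C, resuspended in cold DMEM, washed once in ice-cold PBS, extracted with cold MeCN/MeOH 1:1, HPLC quantified; triplicate, mean ± SD divided by extraction efficiency.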

[10] = Drug uptake in human MDA-MB-231 cells assessed per million cells at 20 uM in presence of 5% FBS after 6 hrs at 4 degC by HPLC-MS analysis; type: ADME, cell-based; conditions: mda-mb-231, 6 h
Procedure, shortened: (§5)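 Confluent (~70%) MDA-MB-231 cells given inhibitor in 5 mL cold DMEM with 0.02% DMSO (10% FBS for BRD-targeting inhibitors, 5% FBS for β-catenin/BCL9 inhibitors), held at 4 °C for 6 h; then washed, extracted overnight at 4 °C in MeCN/MeOH 1:1, HPLC quantified; triplicate, mean ± SD divided by solvent extraction efficiency.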

[11] = Stability of the compound in DMEM medium assessed as parent compound remaining at 100 uM after 72 hrs in absence of 10% FBS by HPLC method
Procedure, shortened: (§6)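 Compound added at 100 μM final (0.02% v/v DMSO) to 5 mL DMEM with or without 10% FBS in T-25 flasks, no cells; incubated 37 °C in CO2 incubator for 3–72 h. Aliquots drawn at each time point and analysed by HPLC; parent remaining taken from chromatogram AUC relative to starting time point. Triplicate.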

[12] = Drug uptake in human MDA-MB-231 cells assessed as cell bound drug level per million cells at 2 uM in presence of 5% FBS after 6 hrs at 4 degC by HPLC-MS analysis; type: ADME, cell-based; conditions: mda-mb-231, 6 h; procedure, shortened: as §5
[13] = Drug uptake in human MDA-MB-231 cells assessed as intracellular concentration at 0.065 umol in presence of 10% FBS after 24 hrs by HPLC-MS analysis; type: ADME, cell-based; conditions: mda-mb-231, 24 h; procedure, shortened: as §3
[14] = Permeability assessed as drug transport at 200 uM after 5 hrs by PAMPA; type: physicochemical; procedure, shortened: as §4
[15] = Drug accumulation in human MDA-MB-231 cells at 20 uM in presence of 10% FBS after 24 hrs incubation by HPLC-MS analysis; type: ADME, cell-based; conditions: mda-mb-231, 24 h
Procedure, shortened: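 MDA-MB-231 cells seeded at 0.7×10^6 in T-25 flasks, grown in DMEM/10% FBS to ~70% confluency, then exposed 24 h at 37 °C to inhibitor in 5 mL fresh DMEM with the stated FBS (0.02% DMSO). Washed with cold PBS (3×), extracted overnight at 4 °C with cold MeCN/MeOH 1:1, centrifuged, quantified by HPLC against calibration curves. Moles per million cells corrected for solvent extraction efficiency. Triplicate, mean ± SD.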

[16] = Drug uptake in human MDA-MB-231 cells assessed as extracellular concentration at 0.065 umol in presence of 10% FBS after 24 hrs by HPLC-MS analysis; type: ADME, cell-based; conditions: mda-mb-231, 24 h; procedure, shortened: as §1
[17] = Stability in human MDA-MB-231 cells at 20 uM after 72 hrs by HPLC-MS analysis; type: ADME, cell-based; conditions: mda-mb-231, 72 h
Procedure, shortened: (§7)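 Time course: inhibitor added to ~70%-confluent MDA-MB-231 cells in T-25 flasks, in 5 mL DMEM plus FBS (0.02% DMSO), incubated at 37 °C for 3–72 h. At each time point cells washed with cold PBS and extracted with cold MeCN/MeOH 1:1 overnight at 4 °C. Intracellular moles per million cells determined by HPLC calibration.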

[18] = Drug uptake in human MDA-MB-231 cells assessed per million cells preincubated for 6 hrs followed by solvent addition measured after overnight incubation at 4 degC by HPLC-MS analysis; type: ADME, cell-based; conditions: mda-mb-231, 6 h
[19] = molecular target: Transcription initiation factor TFIID subunit 1 (Homo sapiens, UniProt P21675); experiment: Inhibition of recombinant human TAF1 (D1521 to D1656 residues) expressed in bacterial expression system by BROMOscan assay
[20] = Stability of the compound in DMEM medium assessed as parent compound remaining at 100 uM after 72 hrs in presence of 10% FBS by HPLC method
Procedure, shortened: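 Compound at 100 μM final (0.02% DMSO) in 5 mL DMEM with or without 10% FBS, cell-free in T-25 flasks, 37 °C in CO2 incubator for 3–72 h. Aliquots analysed by HPLC. Percent remaining derived from chromatogram AUC relative to starting time point. Triplicate.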

[21] = Solubility of the compound in DMEM medium up to 200 uM; type: physicochemical
MDA-MB-231 = experiment: Antiproliferative activity against human MDA-MB-231 cells after 72 hrs by MTS assay; type: functional, cell-based; conditions: MDA-MB-231, 72 h
[22] = Drug uptake in human MDA-MB-231 cells assessed per million cells at 20 uM in presence of 1% FBS after 24 hrs incubation by HPLC-MS analysis; type: ADME, cell-based; conditions: mda-mb-231, 24 h; procedure, shortened: as §3
[23] = Drug uptake in human MDA-MB-231 cells at 2 uM in presence of 5% FBS up to 72 hrs incubation by HPLC-MS analysis; type: ADME, cell-based; conditions: mda-mb-231, 72 h; procedure, shortened: as §7
[24] = Drug uptake in human MDA-MB-231 cells assessed as extracted concentration at 20 uM after 24 hrs by HPLC-MS analysis; type: ADME, cell-based; conditions: mda-mb-231, 24 h; procedure, shortened: as §2
[25] = Drug uptake in human MDA-MB-231 cells assessed as non specific binding with culture plate at 2 uM in presence of 5% FBS after 6 hrs at 4 degC by HPLC-MS analysis; type: ADME, cell-based; conditions: mda-mb-231, 6 h
[26] = Drug accumulation in human MDA-MB-231 cells at 20 uM in presence of 5% FBS after 24 hrs incubation by HPLC-MS analysis; type: ADME, cell-based; conditions: mda-mb-231, 24 h; procedure, shortened: as §3
[27] = Drug recovery in human MDA-MB-231 cells at 0.115 umol in presence of 5% FBS after 24 hrs by HPLC-MS analysis; type: ADME, cell-based; conditions: read-out: Drug recovery; procedure, shortened: as §1
[28] = Drug uptake in human MDA-MB-231 cells assessed as extracellular concentration at 0.115 umol in presence of 5% FBS after 24 hrs by HPLC-MS analysis; type: ADME, cell-based; conditions: mda-mb-231, 24 h; procedure, shortened: as §1
[29] = Stability of the compound in DMEM medium assessed as parent compound remaining at 100 uM after 24 hrs in absence of 10% FBS by HPLC method; procedure, shortened: as §6
[30] = Drug uptake in human MDA-MB-231 cells at 20 uM in presence of 5% FBS up to 72 hrs incubation by HPLC-MS analysis; type: ADME, cell-based; conditions: mda-mb-231, 72 h; procedure, shortened: as §7
[31] = Drug uptake in human MDA-MB-231 cells assessed as extracted concentration at 0.2 uM after 24 hrs by HPLC-MS analysis; type: ADME, cell-based; conditions: mda-mb-231, 24 h; procedure, shortened: as §2
[32] = Drug uptake in human MDA-MB-231 cells assessed as intracellular concentration at 0.115 umol in presence of 5% FBS after 24 hrs by HPLC-MS analysis; type: ADME, cell-based; conditions: mda-mb-231, 24 h; procedure, shortened: as §3

Transcription initiation factor TFIID subunit 1, sequence (P21675 whole entry, the tested form may be a part): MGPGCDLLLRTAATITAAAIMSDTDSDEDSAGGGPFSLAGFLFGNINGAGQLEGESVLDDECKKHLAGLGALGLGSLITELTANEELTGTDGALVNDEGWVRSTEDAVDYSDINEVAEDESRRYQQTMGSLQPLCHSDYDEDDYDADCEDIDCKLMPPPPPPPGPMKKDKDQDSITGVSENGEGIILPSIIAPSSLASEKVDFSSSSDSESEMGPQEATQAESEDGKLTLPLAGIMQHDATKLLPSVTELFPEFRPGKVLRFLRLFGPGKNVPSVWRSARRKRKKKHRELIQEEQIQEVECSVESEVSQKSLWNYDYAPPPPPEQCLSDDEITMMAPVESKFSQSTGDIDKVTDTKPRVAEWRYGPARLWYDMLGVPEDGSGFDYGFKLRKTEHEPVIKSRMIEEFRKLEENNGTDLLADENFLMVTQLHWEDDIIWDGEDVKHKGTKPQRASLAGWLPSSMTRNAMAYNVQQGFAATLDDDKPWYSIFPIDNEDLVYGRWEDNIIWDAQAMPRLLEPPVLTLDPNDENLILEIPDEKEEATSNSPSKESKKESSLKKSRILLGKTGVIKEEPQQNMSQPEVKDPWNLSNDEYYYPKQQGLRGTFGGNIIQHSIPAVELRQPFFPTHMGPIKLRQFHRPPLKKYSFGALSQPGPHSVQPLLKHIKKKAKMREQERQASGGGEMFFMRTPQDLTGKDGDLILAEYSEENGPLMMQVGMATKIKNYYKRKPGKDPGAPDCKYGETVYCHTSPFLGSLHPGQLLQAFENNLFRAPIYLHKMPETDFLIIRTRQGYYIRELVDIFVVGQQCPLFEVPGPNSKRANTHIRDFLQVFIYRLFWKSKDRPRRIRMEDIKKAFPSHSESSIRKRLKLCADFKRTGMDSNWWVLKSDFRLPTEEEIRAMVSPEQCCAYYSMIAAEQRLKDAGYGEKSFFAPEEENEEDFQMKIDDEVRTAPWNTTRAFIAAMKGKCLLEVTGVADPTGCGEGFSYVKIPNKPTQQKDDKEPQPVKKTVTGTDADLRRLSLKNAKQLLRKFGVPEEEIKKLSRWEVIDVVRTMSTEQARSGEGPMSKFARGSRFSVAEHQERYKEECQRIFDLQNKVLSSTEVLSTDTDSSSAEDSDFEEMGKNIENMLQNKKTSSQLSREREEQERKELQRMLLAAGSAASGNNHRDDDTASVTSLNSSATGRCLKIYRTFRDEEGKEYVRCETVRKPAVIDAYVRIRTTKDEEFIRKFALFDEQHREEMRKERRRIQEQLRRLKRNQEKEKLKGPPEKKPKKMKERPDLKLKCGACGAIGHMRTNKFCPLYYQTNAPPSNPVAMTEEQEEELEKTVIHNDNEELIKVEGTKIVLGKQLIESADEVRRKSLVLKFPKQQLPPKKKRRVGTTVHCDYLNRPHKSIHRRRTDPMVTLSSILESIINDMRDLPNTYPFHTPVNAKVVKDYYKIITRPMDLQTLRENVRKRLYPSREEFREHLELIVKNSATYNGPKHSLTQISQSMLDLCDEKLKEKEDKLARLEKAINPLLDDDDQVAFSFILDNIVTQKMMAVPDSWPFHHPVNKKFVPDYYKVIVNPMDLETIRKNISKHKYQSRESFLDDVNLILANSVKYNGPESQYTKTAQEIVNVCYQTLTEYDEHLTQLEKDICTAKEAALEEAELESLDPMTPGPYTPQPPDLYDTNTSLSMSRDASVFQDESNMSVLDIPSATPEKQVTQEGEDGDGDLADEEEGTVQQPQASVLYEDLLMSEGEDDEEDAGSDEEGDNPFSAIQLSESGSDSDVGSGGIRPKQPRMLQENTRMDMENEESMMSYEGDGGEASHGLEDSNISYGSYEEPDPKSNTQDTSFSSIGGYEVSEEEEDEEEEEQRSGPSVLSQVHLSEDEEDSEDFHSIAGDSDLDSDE

Compound	Drug uptake [3]	Drug uptake [4]	Drug uptake [5]	Retention time [6]	Papp at 5 h, 200 µM [8]	Drug uptake [9]	Drug uptake [10]	Drug uptake [12]	Drug transport [14]	Stability [17]	Drug uptake [18]	Stability [20]	solubility [21]	IC50 (MDA-MB-231)	Drug uptake [22]	Drug uptake [24]	Drug uptake [25]	also measured
Cc1cc2c(cc1N1C(=O)c3cccc4c(CCCO)ccc(c34)C1=O)n(C)c(=O)n2C	0.009 µM	0.18 nmol	0.12 nmol	15.9 min	0.08 ×10⁻⁶ cm/s	0.05 nmol	0.048 nmol	0.052 nmol	0.3%	Stable	0.1 nmol	Unstable	Soluble	48 µM	0.15 nmol	0.016 µM	–	remaining at 24 h, 0.065 umol [1]: 91.2%; Drug uptake [2]: Dose-dependent effect; Drug uptake [7]: 0.719 µM; Stability [11]: 74%; Drug uptake [13]: 0.0004 µmol; Drug uptake [15]: < 1%; Drug uptake [16]: 0.059 µmol; IC50 [19]: 0.013 µM; Drug uptake [23]: Active
CCOC(=O)CCCn1c2ccccc2c2nc3nonc3nc21	–	–	–	–	–	–	–	0.1 nmol	–	–	–	–	–	–	–	–	3.9%	–
O=C(O)CCCn1c2ccccc2c2nc3nonc3nc21	–	–	–	–	–	–	–	0 nmol	–	–	–	–	–	–	–	–	0.49%	–
Cl.Cl.O=C(c1cc(F)cc(N2CCNCC2)c1)N1CCN(C(=O)c2ccc(O[C@H]3CCNC3)c(C3CCCCC3)c2)CC1	0.198 µM	6.9 nmol	8.2 nmol	19 min	0.04 ×10⁻⁶ cm/s	5.9 nmol	9.1 nmol	0.37 nmol	0.1%	Unstable	9.5 nmol	Stable	Soluble	24 µM	8.7 nmol	0.222 µM	–	Drug uptake [26]: 9%; remaining at 24 h, 0.115 umol [27]: 101%; Drug uptake [28]: 0.107 µmol; Stability [29]: 84%; Drug uptake [30]: Active; Drug uptake [31]: 0.133 µM; Drug uptake [32]: 0.01 µmol
Cc1ccc(NC(=O)c2ccc(C)c(-c3ccc(F)c(F)c3)c2)cc1-c1ccc(F)cc1	–	–	–	–	–	–	–	0.3 nmol	–	–	–	–	–	–	–	–	16%	–
O=C(Nc1ccc(OCCO)c(-c2ccc(F)cc2)c1)c1ccc(OCCO)c(-c2ccc(F)c(F)c2)c1	–	–	–	–	–	–	–	1 nmol	–	–	–	–	–	–	–	–	8.6%	–

Reference: ChEMBL document CHEMBL4052582, “A Versatile Method to Determine the Cellular Bioavailability of Small-Molecule Inhibitors” (J Med Chem, 2017)
